MrgX1 PAM = human MrgX1 positive allosteric modulation, primary screen. 0.63% of 310,000 active. Q96LB2. MrgX1-HEK293, Fluo-4 calcium flux, FDSS; active compounds read high. B-score at 10 µM;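 active means plate-corrected calcium response at least 3 library SD above typical, normal starting fluorescence, not activating the receptor alone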;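 further: compound read alongside a low EC10 to EC30 dose of BAM8-22 agonist; peak minus trough fluorescence over baseline measured at the second addition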
Target sequence (Q96LB2 whole entry, looked up): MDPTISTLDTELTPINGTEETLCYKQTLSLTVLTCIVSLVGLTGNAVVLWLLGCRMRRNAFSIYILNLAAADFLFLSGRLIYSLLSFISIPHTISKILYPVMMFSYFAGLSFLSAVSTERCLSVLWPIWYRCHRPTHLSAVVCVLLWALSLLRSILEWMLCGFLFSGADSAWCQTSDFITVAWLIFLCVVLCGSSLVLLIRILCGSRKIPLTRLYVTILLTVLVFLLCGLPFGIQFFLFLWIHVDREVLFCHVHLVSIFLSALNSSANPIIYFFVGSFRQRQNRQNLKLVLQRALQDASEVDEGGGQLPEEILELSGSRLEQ
RGS4 pot = RGS4 potentiation or activation | HEK293 M3R/inducible RGS4, carbachol calcium flux Fluo4; active compounds read low | B-score at 10 µM | 0.92% of 310,000 active;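 active means B-score of the integrated calcium signal more than 4 SD below the library mean, with starting fluorescence not abnormally high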;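 further: negative B-score means reduced calcium response which marks RGS4 activation or potentiation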
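Material: M3R-expressing HEK293 line, RGS4 induced by doxycycline | Schedule: Overnight RGS4 induction, 30 min dye load 37 °C, 20 min compound RT | Measured by: Fluo4 fluorescence kinetic imaging of calcium | Read-out: Integrated calcium ratio converted to B score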
MrgX1 ag = activates human MrgX1 receptor signaling; 0.44% of 310,000 active; AID 588627; MrgX1-HEK293 cells, Fluo-4 calcium fluorescence, agonist mode; active compounds read high; B-score at 10 µM; Q96LB2;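 active means calcium response B-score plate-corrected fluorescence ratio at least 3 library SD, with starting fluorescence B-score inside 5 SD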
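System – MrgX1-expressing HEK293 cells · Incubation – cells plated overnight, dye loaded 0.5 h 37 °C, 0.5 h room temperature · Technique – kinetic Fluo-4 NW fluorescence of intracellular calcium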
MrgX1 antag = human MrgX1 receptor antagonism, primary screen. 1.3% of 310,000 active. B-score at 10 µM. AID 588676. MRGX1-HEK293 calcium flux, Fluo-4, BAM8-22 antagonism; active compounds read low;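 active means calcium-response B-score plate-corrected more than 3 library SD below zero, starting fluorescence within 5 deviations, no agonist response on first addition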;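 further: peak minus trough fluorescence over baseline after final BAM8-22 challenge near maximal dose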
RGS4 block = human RGS4 inhibition | HEK293 M3R/RGS4 inducible, Fluo-4 calcium flux; active compounds read high; triggered by carbachol at its EC20 | AID 463165 | B-score at 10 µM | 0.45% of 310,000 active;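 active means B-score, a plate-corrected calcium signal, over three deviations above library mean, with baseline fluorescence within five deviations of library mean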;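 further: RGS4 expression induced by doxycycline in cells with stable M3 receptor; B-score is computed from the integrated fluorescence ratio over baseline after carbachol; higher B-score means a larger calcium signal and so more RGS4 inhibition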
Target sequence (P49798 whole entry, looked up): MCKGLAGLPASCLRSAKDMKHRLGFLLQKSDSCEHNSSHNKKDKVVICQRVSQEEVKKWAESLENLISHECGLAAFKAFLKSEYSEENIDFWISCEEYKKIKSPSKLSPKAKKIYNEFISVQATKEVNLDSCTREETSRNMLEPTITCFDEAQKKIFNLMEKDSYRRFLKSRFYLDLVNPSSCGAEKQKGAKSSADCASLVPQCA
MrgX1 ant reconf = reconfirmed antagonist of human MrgX1 receptor signaling | shares compounds with MrgX1 antag | MrgX1-HEK293, BAM8-22 calcium flux, Fluo-4; active compounds read low | remaining BAM8-22 calcium response % of control (active compounds read low), % at 10 µM | 19% of 2,300 active | AID 602420;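 active means remaining agonist calcium response no higher than 100% minus 3 SD of agonist-only control wells, with starting fluorescence near control levels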;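 further: agonist BAM8-22 given at a near maximal EC90 to ECmax level; peak minus minimum fluorescence divided by baseline after agonist addition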
HEK293 Ca flux = counter-screen for MrgX1 antagonists: effect in parental HEK293 cells; 2% of 4,000 active; shares compounds with MrgX1 antag; fluorescence ratio F(max-min)/F0 at 10 µM; Fluo-4 calcium fluorescence, FDSS;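 active means duplicate-averaged calcium fluorescence ratio at least three times the standard deviation of buffer wells, a nonspecific response in parental cells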
HEK293 Ca counter = MrgX1 allosteric activator counter-screen hit in parental HEK293 cells | 0.4% of 4,000 active | shares compounds with MrgX1 antag | AID 624114 | fluorescence ratio F(max-min)/F0 at 10 µM | parental HEK293 calcium flux, Fluo-4 fluorescence ratio; active compounds read high;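 active means calcium fluorescence ratio, averaged over duplicates, at least 3 SD of the buffer-well ratio, meaning a nonspecific response in receptor-free cells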;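 further: untransfected parental HEK293 lacking MrgX1 used as counterscreen for MrgX1 allosteric activators; fluorescence change taken during the second addition on a kinetic imager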
HEK293 Ca cntr2 = activity in parental HEK293 cells lacking MrgX1 receptor. shares compounds with MrgX1 antag. Fluo-4 calcium fluorescence (FDSS); active compounds read high. fluorescence ratio F(max-min)/F0 at 10 µM. 8.7% of 4,000 active;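 active means calcium fluorescence ratio at least three times the spread of buffer wells, meaning a non-specific response in parental cells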
Numbers without * were called inactive; i = inactive; nt = not tested or not shown. A selection: hits, their analogues and other compounds. The true share with any hit is near 3.5%.

SMILES | MrgX1 PAM | RGS4 pot | MrgX1 ag | MrgX1 antag | RGS4 block | MrgX1 ant reconf | HEK293 Ca flux | HEK293 Ca counter | HEK293 Ca cntr2
Cn1c(=O)oc2cc(S(=O)(=O)NCCC(=O)N3CCN(c4ccccc4F)CC3)ccc21 | i | i | i | i | i | nt | nt | nt | nt
Cc1cccc(N2C(=O)C3C4C=CC(C5CC45)C3C2=O)n1 (stereo not given) | i | i | i | i | i | nt | nt | nt | nt
CN1CCN(c2ccc(S(=O)(=O)N3CCCCC3)cc2NC(=O)COc2cccc(Cl)c2)CC1 | i | i | i | i | i | nt | nt | nt | nt
CC(CN1CCCCC1)OC(=O)/C=C/c1ccccc1 (stereo not given) | i | i | i | i | i | nt | nt | nt | nt
O=C(CCc1nnc2ccc(N3CCOCC3)nn12)Nc1ccc(F)cc1F | i | i | i | i | i | nt | nt | nt | nt
O=C1CC(c2ccccc2)Sc2nc3ccccc3n21 (stereo not given) | i | i | i | i | i | nt | nt | nt | nt
Cn1ncc(Cl)c1C(=O)N1CCN(c2ccc(Cl)c(Cl)c2)CC1 | i | i | i | i | i | nt | nt | nt | nt
COc1cccc(NC(=O)C2CCCN2C(=O)Nc2cccc(F)c2)c1 (stereo not given) | i | i | i | -4.9* | i | i | i | i | i
CC1=CCC2COC(c3ccc[n+](Cc4ccccc4)c3)C1C2 (stereo not given) | i | i | i | i | i | nt | nt | nt | nt
CCOc1ccc(NC(=O)Nc2nc(SCC)ns2)cc1 | i | i | i | -6.3* | i | 78%* | i | i | i
O=C(/C=C/c1cn(-c2ccccc2)nc1-c1cccc(Cl)c1)N1CCN(c2ccccn2)CC1 | i | i | i | i | i | nt | nt | nt | nt
O=C(CN1C(=O)NC2(CCCCC2)C1=O)Nc1cccc(S(=O)(=O)N2CCOCC2)c1 | i | i | i | -5.4* | i | i | i | i | i
COc1cc(/C=N/NC(=O)c2ccccn2)ccc1OC(=O)c1ccc(Br)cc1 | i | i | i | i | i | nt | nt | nt | nt
CC1CN(C(=O)Nc2ccc(Br)cc2Cl)CC(C)O1 (stereo not given) | i | i | i | -6.4* | i | i | i | i | i
COc1ccc(NC(=O)N2CCCC2C(=O)NCc2ccc(F)cc2)cc1 (stereo not given) | i | i | i | -13* | i | i | i | i | i
Nc1c(C(=O)NCc2ccco2)c2nc3ccccc3nc2n1CCc1ccccc1F | i | i | i | -7.5* | i | i | i | i | i
COc1cccc(C(=O)Nc2cccc(C(=O)NCC(C)C)c2)c1 | i | i | i | -6.5* | i | i | i | i | i
O=C(NCc1ccco1)c1cc(-c2ccccc2)nc2ccccc12 | i | i | i | -5.3* | i | i | i | i | i
CCOc1ccc(N(Cc2ccc(C(=O)O)cc2)S(=O)(=O)c2ccc(C)cc2)cc1 | i | i | i | i | i | nt | nt | nt | nt
CCCCN(C(=O)c1cccc(S(=O)(=O)N2CCN(C)CC2)c1)c1c(N)n(CCC)c(=O)[nH]c1=O | i | i | i | -15* | i | i | i | i | i
CC1(C)C2CCC(C2)C1(C)NC(=O)CN1CCOCC1 (stereo not given) | i | nt | i | -10* | nt | i | i | i | i
Nc1nnnn1/N=C/c1cc(Cl)ccc1O | i | i | i | i | i | nt | nt | nt | nt
COc1cc(/C=C2\C(=O)NN(c3ccc(C)cc3)C2=O)cc([N+](=O)[O-])c1O | i | i | i | i | i | nt | nt | nt | nt

Screening data: PubChem, Johns Hopkins Ion Channel Center
